The source of these data is article PMC4391825 (Chembiochem : a European journal of chemical biology, 2014).

What all share (assay type): biochemical
Assay [1] has as its target T1, SaPanK (Staphylococcus aureus, UniProt Q8NVG0).
T1 sequence (Q8NVG0 1-267): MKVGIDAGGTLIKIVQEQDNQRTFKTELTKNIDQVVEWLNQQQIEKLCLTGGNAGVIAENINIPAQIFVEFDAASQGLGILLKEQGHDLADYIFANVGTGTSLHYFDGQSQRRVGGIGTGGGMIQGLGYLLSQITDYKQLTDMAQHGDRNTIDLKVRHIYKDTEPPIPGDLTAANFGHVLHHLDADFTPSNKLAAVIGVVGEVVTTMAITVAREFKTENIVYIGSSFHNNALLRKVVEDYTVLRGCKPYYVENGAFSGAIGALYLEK
As to the kind of experiment: RP-HPLC of stepwise conversion to […]a. To be noted: ATP, MgCl2; 100 mM Tris-HCl pH 7.60, 25 °C (large-scale mixture).

Assay [2] concerns the target T1, SaPanK. As to the kind of experiment: RP-HPLC of stepwise conversion to […]b. Particulars: ATP, MgCl2; 100 mM Tris-HCl pH 7.60, 25 °C (large-scale mixture).
For another assay, the target named is T2, PhaECAv (Allochromatium vinosum, UniProt P45370).
T2 sequence (P45370 1-355): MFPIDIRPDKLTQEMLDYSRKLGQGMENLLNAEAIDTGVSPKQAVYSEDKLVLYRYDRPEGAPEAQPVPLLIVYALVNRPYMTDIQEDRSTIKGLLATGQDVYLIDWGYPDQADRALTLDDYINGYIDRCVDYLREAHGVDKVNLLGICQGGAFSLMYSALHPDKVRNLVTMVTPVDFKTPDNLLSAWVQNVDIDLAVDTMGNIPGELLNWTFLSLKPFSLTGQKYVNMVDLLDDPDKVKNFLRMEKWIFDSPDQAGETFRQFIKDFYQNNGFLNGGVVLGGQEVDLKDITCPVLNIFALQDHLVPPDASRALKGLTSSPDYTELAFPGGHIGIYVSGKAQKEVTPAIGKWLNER
T2 sequence (P45372 1-357 partner): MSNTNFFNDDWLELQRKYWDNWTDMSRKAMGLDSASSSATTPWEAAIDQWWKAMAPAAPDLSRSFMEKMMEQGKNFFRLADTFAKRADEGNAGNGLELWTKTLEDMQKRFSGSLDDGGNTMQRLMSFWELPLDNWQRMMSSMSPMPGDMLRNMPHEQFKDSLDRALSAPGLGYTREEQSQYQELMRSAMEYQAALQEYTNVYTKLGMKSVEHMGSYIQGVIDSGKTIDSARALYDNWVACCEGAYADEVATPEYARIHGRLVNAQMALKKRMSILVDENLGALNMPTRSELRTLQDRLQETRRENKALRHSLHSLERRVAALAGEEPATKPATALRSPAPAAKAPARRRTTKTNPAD
As to the kind of experiment: continuous DTNB assay of CoA release, SigmaPlot fit. In outline:
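Purified wild-type PhaECAv at 5.80 nM, assayed at 30 °C in 100 mM KPi (pH 7.80) with 0.30 mM DTNB, 2 mg/mL BSA, HBCoA 0.025 to 1.60 mM, and test compound at varied concentrations. CoA release followed as A412 (ε 13.7 mM−1cm−1). Rates were taken from the initial fast-phase slope, in duplicate, and fitted to Michaelis-Menten inhibition models; Lineweaver-Burk plots assigned the mode.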

In general, Ki refers to a measure of affinity in units of concentration, obtained from inhibition or displacement.

Regarding `CCCC(=O)O[C@H](C)CC(=O)O[C@H](C)CC(=O)CCCNC(=O)CCNC(=O)[C@H](O)C(C)(C)CO` [17a, (R)-((R)-7-(3-((R)-2,4-dihydroxy-3,3-dimethylbutanamido)propanamido)-4-oxoheptan-2-yl) 3-(butyryloxy)butanoate], on SaPanK [1], the “RP-HPLC of stepwise conversion to 24a” value was “with sequential additions of SaPanK, EcCoaD, and EcCoaE, the resulting products were eluted faster”.
For `CCCC(=O)O[C@H](C)CC(=O)O[C@H](C)CC(=O)O[C@H](C)CC(=O)CCCNC(=O)CCNC(=O)[C@H](O)C(C)(C)CO` [17b, (R)-((R)-7-(3-((R)-2,4-dihydroxy-3,3-dimethylbutanamido)propanamido)-4-oxoheptan-2-yl) 3-((R)-3-(butyryloxy)butanoyloxy)butanoate], the “RP-HPLC of stepwise conversion to 24b” value at SaPanK [2] was “with sequential additions of SaPanK, EcCoaD, and EcCoaE, the resulting products were eluted faster”.
On to `CCCC(=O)O[C@H](C)CC(=O)O[C@H](C)CC(=O)CCCNC(=O)CCNC(=O)[C@H](O)C(C)(C)COP(=O)(O)OP(=O)(O)OC[C@H]1O[C@@H](n2cnc3c(N)ncnc32)[C@H](O)[C@@H]1OP(=O)(O)O` [26a, sT-CH2-CoA], for which, on PhaECAv, the Ki came out at 600 ± 30 µM.
Still for that read-out and setting: the figure for `CCCC(=O)O[C@H](C)CC(=O)O[C@H](C)CC(=O)O[C@H](C)CC(=O)CCCNC(=O)CCNC(=O)[C@H](O)C(C)(C)COP(=O)(O)OP(=O)(O)OC[C@H]1O[C@@H](n2cnc3c(N)ncnc32)[C@H](O)[C@@H]1OP(=O)(O)O` [26b, sTet-CH2-CoA] is 500 ± 30 µM; for `CCCC(=O)O[C@H](C)CC(=O)O[C@H](C)CC=O` [compound 29, sT-aldehyde] it is 3130 ± 470 µM.
